# Test system: PC9 cells
# Test: Cell cycle by PI staining flow cytometry
# Assay type: cell-based, human
# Conditions: PC9, 24 h
# Outline: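 Cells in RPMI 1640 with 10% FBS (37°C, 5% CO2) were seeded in 6-well plates at 20–25% confluence and exposed to graded test compound or a reference EGFR inhibitor for 24 h. They were then fixed in 70% ethanol for 24 h at 4°C, washed twice in PBS, treated with RNase A at 37°C for 30 min and stained with PI (50 μg/mL) for 10 min. DNA content was read by flow cytometry.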
smiles,measurement,value
COc1cc2ncnc(Nc3ccc(F)c(Cl)c3)c2cc1OCCCN1CCOCC1 [gefitinib],cell cycle arrest,arrested only PC9 (EGFR L858R+) cells at G0/G1 phase
